Laboratory results reported in ChEMBL document CHEMBL3751721, “Development of acridine derivatives as selective Mycobacterium tuberculosis DNA gyrase inhibitors” (Bioorg Med Chem, 2016).
In brackets after ≈: the same amount, converted by molar mass. Activity calls are given as the source filed them. The rule behind the calls is not given here.

Columns and labels:
[1] = Inhibition of Mycobacterium tuberculosis DNA topoisomerase 1
[2] = molecular target: DNA gyrase subunit B (Mycobacterium smegmatis) (UniProt P0C559); test: Inhibition of Mycobacterium smegmatis GyrB by ATPase assay; settings: Mycolicibacterium smegmatis
[3] = molecular target: DNA gyrase subunit A/DNA gyrase subunit B (Mycobacterium tuberculosis (strain ATCC 25618 / H37Rv), UniProt P9WG45+P9WG47); test: Inhibition of Mycobacterium tuberculosis DNA gyrase assessed as inhibition of DNA supercoiling after 30 mins by electrophoresis
[4] = Toxicity in zebrafish embryo assessed as atrio-ventricular ratio at 30 uM; design: species or system Danio rerio; settings: in vivo
Summary of the method: (§1)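 Zebrafish embryos from 2 female:3 male breeding, raised in E3 medium at 28 °C. Compound given at 1 to 30 µM in 0.1% DMSO vehicle, 20 µM terfenadine as reference, 4 h incubation. Embryos treated with tricaine, then 30 beats timed per atrium and ventricle. Rate = 1800/time(s) beats/min; AV ratio derived from these counts.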

Escherichia coli = test: Inhibition of Escherichia coli DNA gyrase assessed as inhibition of DNA supercoiling
[5] = tested on: Mycobacterium tuberculosis; test: Inhibition of Mycobacterium tuberculosis DNA topoisomerase 1 assessed as DNA relaxation at 50 uM
[6] = Toxicity in zebrafish embryo assessed as heart rate at 30 uM; design: species or system Danio rerio; settings: in vivo; summary of the method: as §1
[7] = molecular target: DNA gyrase (Staphylococcus aureus) (UniProt P0A0K8+P20831); test: Inhibition of Staphylococcus aureus DNA gyrase assessed as inhibition of DNA supercoiling; format: protein-complex assay
[8] = Inhibition of zebrafish ERG at 1 to 30 uM; design: species or system Danio rerio; summary of the method: as §1
[9] = tested on: Mycobacterium tuberculosis; test: Antimicrobial activity against Mycobacterium tuberculosis H37Rv ATCC 27294 after 28 days by alamar blue assay; format: functional; settings: H37Rv ATCC 27294, 672 h
[10] = Cytotoxicity against mouse RAW264.7 cells assessed as inhibition of cell growth at 50 uM after 72 hrs by MTT assay; format: cell-based
Summary of the method: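 RAW 264.7 mouse macrophages exposed to compound at 50 µM for 72 h. Viability read by MTT conversion to formazan, reported as percent inhibition.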

[11] = molecular target: DNA gyrase (Pseudomonas aeruginosa) (UniProt P48372+Q9I7C2); test: Inhibition of Pseudomonas aeruginosa DNA gyrase assessed as inhibition of DNA supercoiling; format: protein-complex assay

Sequence of DNA gyrase subunit A/DNA gyrase subunit B (P9WG45 whole entry): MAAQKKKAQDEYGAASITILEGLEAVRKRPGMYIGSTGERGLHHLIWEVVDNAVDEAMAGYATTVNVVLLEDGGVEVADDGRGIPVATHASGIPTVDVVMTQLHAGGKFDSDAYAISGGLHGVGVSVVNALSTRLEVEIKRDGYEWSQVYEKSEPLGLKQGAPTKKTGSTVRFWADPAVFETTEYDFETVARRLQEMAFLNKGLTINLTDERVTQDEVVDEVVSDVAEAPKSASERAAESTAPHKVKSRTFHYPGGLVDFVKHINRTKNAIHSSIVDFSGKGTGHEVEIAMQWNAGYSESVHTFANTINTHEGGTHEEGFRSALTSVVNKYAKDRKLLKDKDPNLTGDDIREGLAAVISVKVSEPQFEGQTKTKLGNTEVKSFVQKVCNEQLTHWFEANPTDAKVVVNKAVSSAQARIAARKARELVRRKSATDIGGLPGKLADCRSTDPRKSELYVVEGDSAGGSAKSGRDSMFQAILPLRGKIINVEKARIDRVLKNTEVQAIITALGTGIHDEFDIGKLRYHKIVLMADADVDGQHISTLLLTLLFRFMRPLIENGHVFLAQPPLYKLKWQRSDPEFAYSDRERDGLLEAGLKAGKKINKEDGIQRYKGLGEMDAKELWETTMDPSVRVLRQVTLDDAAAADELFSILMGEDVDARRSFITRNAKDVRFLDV
Sequence of DNA gyrase subunit A/DNA gyrase subunit B (P9WG47 whole entry): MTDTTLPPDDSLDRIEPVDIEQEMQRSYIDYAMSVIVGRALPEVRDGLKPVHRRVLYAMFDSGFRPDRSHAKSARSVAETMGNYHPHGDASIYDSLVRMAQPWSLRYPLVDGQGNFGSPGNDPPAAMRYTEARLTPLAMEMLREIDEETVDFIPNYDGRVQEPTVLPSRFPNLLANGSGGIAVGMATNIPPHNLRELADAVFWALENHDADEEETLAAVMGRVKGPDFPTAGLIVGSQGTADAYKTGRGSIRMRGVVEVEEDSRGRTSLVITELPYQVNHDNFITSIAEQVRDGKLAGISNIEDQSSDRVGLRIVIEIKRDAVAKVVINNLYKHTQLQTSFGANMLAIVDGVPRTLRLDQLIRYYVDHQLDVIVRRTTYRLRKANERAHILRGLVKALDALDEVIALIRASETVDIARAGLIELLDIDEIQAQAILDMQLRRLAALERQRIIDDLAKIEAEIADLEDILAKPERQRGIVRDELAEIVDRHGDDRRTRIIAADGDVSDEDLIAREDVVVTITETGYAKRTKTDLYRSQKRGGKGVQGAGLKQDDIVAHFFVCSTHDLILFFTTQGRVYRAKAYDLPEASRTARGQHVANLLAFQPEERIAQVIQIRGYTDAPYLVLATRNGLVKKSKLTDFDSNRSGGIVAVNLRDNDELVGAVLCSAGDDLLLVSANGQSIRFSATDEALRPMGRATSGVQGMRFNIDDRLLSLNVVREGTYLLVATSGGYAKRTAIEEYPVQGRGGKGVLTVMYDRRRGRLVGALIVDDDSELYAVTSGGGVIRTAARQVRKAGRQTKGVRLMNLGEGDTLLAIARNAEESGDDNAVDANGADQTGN
Sequence of DNA gyrase (Staphylococcus aureus) (P0A0K8 2-644 limits assumed): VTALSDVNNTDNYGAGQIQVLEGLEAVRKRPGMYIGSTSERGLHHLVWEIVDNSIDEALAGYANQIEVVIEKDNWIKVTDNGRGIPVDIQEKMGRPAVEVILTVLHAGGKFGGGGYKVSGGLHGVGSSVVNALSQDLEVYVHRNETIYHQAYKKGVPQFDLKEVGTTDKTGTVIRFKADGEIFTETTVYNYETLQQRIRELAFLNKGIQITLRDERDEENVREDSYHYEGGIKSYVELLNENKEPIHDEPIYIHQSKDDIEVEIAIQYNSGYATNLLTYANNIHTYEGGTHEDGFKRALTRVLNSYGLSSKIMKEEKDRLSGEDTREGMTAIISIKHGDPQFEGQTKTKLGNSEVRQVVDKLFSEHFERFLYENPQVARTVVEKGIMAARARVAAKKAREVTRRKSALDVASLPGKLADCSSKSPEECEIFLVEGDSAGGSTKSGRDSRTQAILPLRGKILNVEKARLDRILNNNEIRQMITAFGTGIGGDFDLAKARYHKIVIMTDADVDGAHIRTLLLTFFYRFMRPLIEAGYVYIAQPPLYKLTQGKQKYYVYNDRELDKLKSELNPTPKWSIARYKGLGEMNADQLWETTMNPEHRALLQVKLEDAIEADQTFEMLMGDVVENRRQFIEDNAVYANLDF
Sequence of DNA gyrase (Staphylococcus aureus) (P20831 whole entry partner): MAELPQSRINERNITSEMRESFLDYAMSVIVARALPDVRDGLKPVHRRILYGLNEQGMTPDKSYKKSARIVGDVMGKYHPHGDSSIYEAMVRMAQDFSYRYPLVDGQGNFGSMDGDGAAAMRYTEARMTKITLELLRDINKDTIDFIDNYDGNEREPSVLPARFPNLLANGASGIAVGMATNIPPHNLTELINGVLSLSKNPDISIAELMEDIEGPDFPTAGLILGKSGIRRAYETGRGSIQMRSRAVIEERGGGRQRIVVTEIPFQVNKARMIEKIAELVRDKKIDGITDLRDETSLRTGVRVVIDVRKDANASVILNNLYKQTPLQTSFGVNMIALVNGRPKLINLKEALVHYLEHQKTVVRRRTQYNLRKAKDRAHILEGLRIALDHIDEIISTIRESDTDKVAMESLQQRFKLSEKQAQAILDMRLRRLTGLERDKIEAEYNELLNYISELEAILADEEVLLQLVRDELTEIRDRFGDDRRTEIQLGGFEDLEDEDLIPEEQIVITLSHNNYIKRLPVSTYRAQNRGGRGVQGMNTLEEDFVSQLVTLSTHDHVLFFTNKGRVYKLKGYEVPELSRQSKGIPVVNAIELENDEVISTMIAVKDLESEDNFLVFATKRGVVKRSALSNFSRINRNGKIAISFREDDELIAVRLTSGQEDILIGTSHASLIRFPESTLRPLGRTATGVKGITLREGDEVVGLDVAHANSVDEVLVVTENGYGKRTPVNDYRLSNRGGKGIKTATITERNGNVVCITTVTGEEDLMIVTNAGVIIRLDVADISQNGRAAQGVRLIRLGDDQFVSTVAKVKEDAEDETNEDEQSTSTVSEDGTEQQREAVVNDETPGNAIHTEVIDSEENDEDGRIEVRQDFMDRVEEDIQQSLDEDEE
Sequence of DNA gyrase subunit B (Mycobacterium smegmatis) (P0C559 2-675 limits assumed): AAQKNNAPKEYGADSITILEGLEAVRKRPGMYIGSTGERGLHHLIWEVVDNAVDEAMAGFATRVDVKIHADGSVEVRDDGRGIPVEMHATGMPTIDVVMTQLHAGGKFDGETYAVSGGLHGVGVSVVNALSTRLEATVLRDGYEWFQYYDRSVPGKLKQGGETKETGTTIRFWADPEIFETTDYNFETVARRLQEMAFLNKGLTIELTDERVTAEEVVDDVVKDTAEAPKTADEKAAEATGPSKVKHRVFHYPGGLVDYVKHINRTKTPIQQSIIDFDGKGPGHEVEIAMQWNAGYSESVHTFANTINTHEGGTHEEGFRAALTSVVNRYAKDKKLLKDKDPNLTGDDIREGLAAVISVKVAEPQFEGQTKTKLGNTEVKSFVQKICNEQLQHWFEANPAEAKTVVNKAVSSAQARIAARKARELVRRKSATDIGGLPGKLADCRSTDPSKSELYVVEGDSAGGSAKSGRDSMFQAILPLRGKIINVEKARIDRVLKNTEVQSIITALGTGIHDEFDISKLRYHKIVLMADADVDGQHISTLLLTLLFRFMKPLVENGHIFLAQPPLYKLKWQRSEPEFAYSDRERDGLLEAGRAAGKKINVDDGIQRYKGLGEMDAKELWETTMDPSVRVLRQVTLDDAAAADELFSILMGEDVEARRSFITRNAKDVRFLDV

## COc1cc(NS(C)(=O)=O)ccc1Nc1c2ccccc2nc2ccccc12 [AMSACRINE]
[1]
  IC50: 10 µM

## Cc1ccc2nc3ccccc3c(Nc3ccc(NS(=O)(=O)c4ccc(Cl)cc4)cc3)c2c1
[2]
  inhibition: inactive
[3]
  IC50: 5.21 µM
[4]
  Activity: Non-toxic
Escherichia coli
  inhibition: inactive
[5]
  inhibition: inactive
[6]
  Activity: Non-toxic
[7]
  inhibition: inactive
[8]
  inhibition (INH): Not Active
[9]
  MIC: 6.59 µM (≈ 3.12 µg/mL)
[10]
  inhibition at 72 h, 50 µM: 11.8%
[11]
  inhibition: inactive

## O=C(Nc1ccccc1)Nc1ccc(Nc2c3ccccc3nc3ccc(Cl)cc23)cc1
[2]
  inhibition: inactive
[3]
  IC50: 23.6 µM
Escherichia coli
  inhibition: inactive
[5]
  inhibition: inactive
[7]
  inhibition: inactive
[9]
  MIC: 28.5 µM (≈ 12.5 µg/mL)
[10]
  inhibition at 72 h, 50 µM: 27.7%
[11]
  inhibition: inactive

## O=C(Nc1ccc(Cl)cc1)Nc1ccc(Nc2c3ccccc3nc3ccccc23)cc1
[2]
  inhibition: inactive
[3]
  IC50: 10.4 µM
Escherichia coli
  inhibition: inactive
[5]
  inhibition: inactive
[7]
  inhibition: inactive
[9]
  MIC: 28.5 µM (≈ 12.5 µg/mL)
[10]
  inhibition at 72 h, 50 µM: 26.2%
[11]
  inhibition: inactive

## Cc1ccc(NC(=S)Nc2ccc(Nc3c4ccccc4nc4ccc(C)cc34)cc2)cc1
[2]
  inhibition: inactive
[3]
  IC50: 26.9 µM
Escherichia coli
  inhibition: inactive
[5]
  inhibition: inactive
[7]
  inhibition: inactive
[9]
  MIC: 55.7 µM (≈ 25 µg/mL)
[10]
  inhibition at 72 h, 50 µM: 35%
[11]
  inhibition: inactive

## Cc1ccc2nc3ccccc3c(Nc3ccc(NC(=S)Nc4ccccc4)cc3)c2c1
[2]
  inhibition: inactive
[3]
  IC50: 6.3 µM
Escherichia coli
  inhibition: inactive
[5]
  inhibition: inactive
[7]
  inhibition: inactive
[9]
  MIC: 7.2 µM (≈ 3.13 µg/mL)
[10]
  inhibition at 72 h, 50 µM: 10.8%
[11]
  inhibition: inactive

## S=C(Nc1ccccc1)Nc1ccc(Nc2c3ccccc3nc3ccc(Cl)cc23)cc1
[2]
  inhibition: inactive
[3]
  IC50: 29.3 µM
Escherichia coli
  inhibition: inactive
[5]
  inhibition: inactive
[7]
  inhibition: inactive
[9]
  MIC: 27.5 µM (≈ 12.5 µg/mL)
[10]
  inhibition at 72 h, 50 µM: 11.7%
[11]
  inhibition: inactive

## Cc1ccc(S(=O)(=O)Nc2ccc(Nc3c4ccccc4nc4ccc(C)cc34)cc2)cc1
[2]
  inhibition: inactive
[3]
  IC50: 9.8 µM
Escherichia coli
  inhibition: inactive
[5]
  inhibition: inactive
[7]
  inhibition: inactive
[9]
  MIC: 27.6 µM (≈ 12.5 µg/mL)
[10]
  inhibition at 72 h, 50 µM: 27.8%
[11]
  inhibition: inactive

## Cc1ccc(NC(=S)Nc2ccc(Nc3c4ccccc4nc4ccccc34)cc2)cc1
[2]
  inhibition: inactive
[3]
  IC50: 31.1 µM
Escherichia coli
  inhibition: inactive
[5]
  inhibition: inactive
[7]
  inhibition: inactive
[9]
  MIC: > 57.5 µM
[10]
  inhibition at 72 h, 50 µM: 27.4%
[11]
  inhibition: inactive

## S=C(Nc1ccc(Cl)cc1)Nc1ccc(Nc2c3ccccc3nc3ccc(Cl)cc23)cc1
[2]
  inhibition: inactive
[3]
  IC50: 31.5 µM
Escherichia coli
  inhibition: inactive
[5]
  inhibition: inactive
[7]
  inhibition: inactive
[9]
  MIC: > 51.1 µM
[10]
  inhibition at 72 h, 50 µM: 6.7%
[11]
  inhibition: inactive

## Cc1ccc2nc3ccccc3c(Nc3ccc(NC(=S)Nc4ccc([N+](=O)[O-])cc4)cc3)c2c1
[2]
  inhibition: inactive
[3]
  IC50: 24.8 µM
Escherichia coli
  inhibition: inactive
[5]
  inhibition: inactive
[7]
  inhibition: inactive
[9]
  MIC: > 52.1 µM
[10]
  inhibition at 72 h, 50 µM: 28.8%
[11]
  inhibition: inactive
